Assay results of several laboratories.
Protocols differ between the studies behind these lines.
BTK: Tyrosine-protein kinase BTK (BTK, Homo sapiens, UniProt Q06187)

SMILES | target | effect on | mode | technique | tested at | quantity | result
Cc1sc(C(=O)NC2COC2)cc1-n1cc(NC(=O)Nc2c(F)cccc2Cl)cn1 | BTK | enzyme activity | inhibitor | – | 10 µM | remaining activity | 87.6%
NC(=O)[C@H]1CCN(c2ncnc(N)c2F)C[C@@H]1N1CCC[C@@H](Nc2cc(Cl)cc(C(F)(F)F)c2)C1=O | Tyrosine-protein kinase BTK (BTK, Homo sapiens, UniProt Q06187, C481S) | binding in cells | – | – | – | residence time | 16 min
COc1ccc(F)cc1C(=O)NCc1ccc(-c2nn([C@@H](C)C(F)(F)F)c(N)c2C(N)=O)cc1 | BTK | binding | – | SPR | – | kon | 82000 M⁻¹ s⁻¹
CC(C)(O)[C@H]1CC[C@H](Nc2ccc3ncc(-c4cccc(C(F)(F)F)c4)n3n2)CC1 | BTK | enzyme activity | inhibitor | – | 1 µM | remaining activity | 88%
O=C1Nc2ccc(Cl)cc2C1=Cc1cc(Cl)c(O)c(Cl)c1 | BTK | cell-free assay | – | – | 0.5 µM | remaining signal | 92.1%
O=C(Nc1cnn(-c2csc(C(=O)NC3COC3)c2)c1)Nc1c(F)cccc1Cl | BTK | enzyme activity | inhibitor | – | 5 µM | remaining activity | 89.3%
CC(C)(C)c1nc2c(s1)c1nc(N)ncc1c1ccc(NS(=O)(=O)c3c(F)cccc3F)c(F)c12 | BTK | enzyme activity | inhibitor | radiometric | 1 µM | remaining activity | 75%
Cc1cnc(NC2CCOCC2)nc1-n1cnc(C(=O)NC(CN)c2cc(F)cc(Cl)c2)c1 (stereo not drawn) | BTK | enzyme activity | inhibitor | radiometric | 1 µM | remaining activity | 102%
COc1cc(Nc2cnc(C#N)c(O[C@H](C)CN(C)C)n2)ncc1-c1cnn(C)c1 | BTK | enzyme activity | inhibitor | radiometric | 10 µM | remaining activity | 60%
O=C1NC(=O)c2cc(Nc3ccc(F)cc3)c(Nc3ccc(F)cc3)cc21 | BTK | cell-free assay | – | – | 0.5 µM | remaining signal | 94.3%
Cc1noc([C@H]2C[C@@H](c3ccc(C(F)(F)F)cc3)CN(C(=O)N3CCS(=O)(=O)C3)C2)n1 | BTK | cell-free assay | – | competition with immobilised ligand | 1 µM | remaining binding | 96%
Oc1cccc(-c2nc(N3CCOCC3)c3oc4ncccc4c3n2)c1 | BTK | cell-free assay | – | – | 0.5 µM | remaining signal | 95.2%
Nc1nc(NC2CCCCC2)sc1C(=O)c1ccccc1 | BTK | enzyme activity | inhibitor | – | 10 µM | remaining activity | 75%
O=C(NCCCC1CCCCC1)c1ccc(CNC(=O)c2cnn(-c3ccccc3)c2C(F)(F)F)cc1 | BTK | cell-free assay | – | competition with immobilised ligand | 0.1 µM | remaining binding | 100%
FC(F)c1nc2ccccc2n1-c1nc(N2CCOCC2)nc(N2CCOCC2)n1 | BTK | enzyme activity | inhibitor | – | 10 µM | remaining activity | 98%
CC(=O)N1CCC(c2ccc(C(=O)NC(=N)N)cc2C(F)(F)F)CC1 | BTK | cell-free assay | – | competition with immobilised ligand | 1 µM | remaining binding | 100%
c1nc2c(Nc3ccc4c(c3)OCCO4)nc(Nc3ccc4c(c3)OCCO4)nc2[nH]1 | BTK | enzyme activity | inhibitor | – | 10 µM | activity vs control | 0.65%
O=C(NCc1ncc(C(F)(F)F)cc1Cl)c1ccc2c(c1)C1(CCS(=O)(=O)CC1)[C@@H](C1CC1)N2S(=O)(=O)c1ccc(F)cc1 | BTK | cell-free assay | – | competition with immobilised ligand | 1 µM | remaining binding | 73%
Cc1ccc(NC(=O)c2ccc(C)c(C(F)(F)F)c2)cc1C#Cc1nn(C2CCC(O)CC2)c2ncnc(N)c12 (stereo not drawn) | BTK | cell-free assay | – | – | 10 µM | remaining signal | 10%
CCC(=N\O)/C(C)=C/c1ccc(F)cc1 | BTK | cell-free assay | – | competition with immobilised ligand | 1 µM | remaining binding | 78%
CC(C)(C=C(C#N)C(=O)N1CCC[C@H]1Cn1nc(-c2ccc(Oc3ccccc3)cc2F)c2c(N)ncnc21)N1CCOCC1 | BTK | enzyme activity | inhibitor | – | – | kinact | 0.0048 s⁻¹
CS(=O)(=O)N1CCCC(NC(=O)[C@H](CCC2CCCCC2)NC(=O)c2ccc(CNC(=O)c3cnc4ccccn34)cc2)C1 (stereo partly drawn) | BTK | cell-free assay | – | competition with immobilised ligand | 0.1 µM | remaining binding | 100%
Cc1cc(NC(=O)c2cccc3cc(-c4cccc5[nH]nc(N)c45)ccc23)ccc1F | Tyrosine-protein kinase BTK (BTK, Homo sapiens, UniProt Q06187, R28H) | enzyme activity | inhibitor | – | 0.1 µM | activity vs control | 84%
NS(=O)(=O)c1cc(NC(=O)C2(c3ccccc3Cl)CC2)ccc1Oc1cccc(Cl)c1 | BTK | cell-free assay | – | competition with immobilised ligand | 1 µM | remaining binding | 88%
C=CC(=O)N1CCC[C@@H]1Cn1nc(-c2ccc(Oc3ccccc3)cc2F)c2c(N)ncnc21 | BTK | enzyme activity | inhibitor | – | – | kinact | 0.0034 s⁻¹
CC(C)(C)C(=O)c1sc(NC2CCCCC2)nc1N | BTK | enzyme activity | inhibitor | – | 10 µM | remaining activity | 79%
N#CC1(c2ccccn2)CCN(Cc2cc(C(=O)N3CCCC3)c(=O)n3ccccc23)CC1 | BTK | cell-free assay | – | competition with immobilised ligand | 1 µM | remaining binding | 100%
